Data taken from ChEMBL document CHEMBL5653631, “A Potent and Selective ULK1 Inhibitor Suppresses Autophagy and Sensitizes Cancer Cells to Nutrient Stress” (iScience, 2018).

Legend:
[1] = molecular target: Serine-protein kinase ATM (Homo sapiens) (UniProt Q13315); assay: Inhibition of human recombinant ATM at 500 nM in presence of ATP by radiometric assay relative to control
Summary of the method: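 Panel of 327 recombinant human kinases, each assayed in vitro by radiometric activity assay in duplicate at a single inhibitor concentration per compound, chosen with reference to its ULK1 inhibition. Activity remaining was expressed as percent of vehicle control, and percent inhibition was calculated as 100 minus percent activity remaining.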

[2] = molecular target: Leukocyte tyrosine kinase receptor (Homo sapiens) (UniProt P29376); assay: Inhibition of human recombinant LTK at 500 nM in presence of ATP by radiometric assay relative to control
Sequence of Leukocyte tyrosine kinase receptor (Homo sapiens) (P29376 whole entry): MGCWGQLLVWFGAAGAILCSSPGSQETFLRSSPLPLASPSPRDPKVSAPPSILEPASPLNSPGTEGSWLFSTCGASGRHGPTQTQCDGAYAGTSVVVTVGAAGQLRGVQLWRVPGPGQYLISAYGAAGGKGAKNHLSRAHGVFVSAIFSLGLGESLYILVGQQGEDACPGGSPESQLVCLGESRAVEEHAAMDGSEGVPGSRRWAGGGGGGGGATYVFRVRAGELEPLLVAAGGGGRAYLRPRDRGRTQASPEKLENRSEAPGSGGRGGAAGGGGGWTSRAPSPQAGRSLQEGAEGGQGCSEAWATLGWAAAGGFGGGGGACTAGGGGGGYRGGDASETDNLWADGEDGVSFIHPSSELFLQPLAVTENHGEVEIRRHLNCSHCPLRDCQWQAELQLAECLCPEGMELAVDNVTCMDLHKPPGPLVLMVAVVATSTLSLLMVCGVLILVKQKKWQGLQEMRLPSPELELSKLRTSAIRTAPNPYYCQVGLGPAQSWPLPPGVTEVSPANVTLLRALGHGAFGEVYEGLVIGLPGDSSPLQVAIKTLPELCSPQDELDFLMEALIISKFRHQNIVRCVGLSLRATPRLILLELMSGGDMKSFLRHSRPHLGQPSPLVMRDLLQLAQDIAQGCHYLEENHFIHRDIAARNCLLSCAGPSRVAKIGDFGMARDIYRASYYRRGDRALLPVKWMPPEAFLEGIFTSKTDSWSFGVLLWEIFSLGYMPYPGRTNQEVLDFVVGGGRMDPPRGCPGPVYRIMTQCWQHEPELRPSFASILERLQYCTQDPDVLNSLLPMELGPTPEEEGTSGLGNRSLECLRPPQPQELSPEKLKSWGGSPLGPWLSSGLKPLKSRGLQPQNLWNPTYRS

[3] = molecular target: Dual specificity protein kinase CLK4 (Homo sapiens) (UniProt Q9HAZ1); assay: Inhibition of human recombinant CLK4 at 500 nM related to control ULK1
[4] = molecular target: Casein kinase II subunit alpha (Homo sapiens) (UniProt P68400); assay: Inhibition of human recombinant CK2a1 at 15 nM in presence of ATP by radiometric assay relative to control
[5] = molecular target: Serine/threonine-protein kinase D2 (Homo sapiens) (UniProt Q9BZL6); assay: Inhibition of human recombinant PKD2 at 15 nM in presence of ATP by radiometric assay relative to control
[6] = molecular target: Homeodomain-interacting protein kinase 1 (Homo sapiens) (UniProt Q86Z02); assay: Inhibition of human recombinant HIPK1 at 15 nM related to control ULK1
Sequence of Homeodomain-interacting protein kinase 1 (Homo sapiens) (Q86Z02 whole entry, looked up): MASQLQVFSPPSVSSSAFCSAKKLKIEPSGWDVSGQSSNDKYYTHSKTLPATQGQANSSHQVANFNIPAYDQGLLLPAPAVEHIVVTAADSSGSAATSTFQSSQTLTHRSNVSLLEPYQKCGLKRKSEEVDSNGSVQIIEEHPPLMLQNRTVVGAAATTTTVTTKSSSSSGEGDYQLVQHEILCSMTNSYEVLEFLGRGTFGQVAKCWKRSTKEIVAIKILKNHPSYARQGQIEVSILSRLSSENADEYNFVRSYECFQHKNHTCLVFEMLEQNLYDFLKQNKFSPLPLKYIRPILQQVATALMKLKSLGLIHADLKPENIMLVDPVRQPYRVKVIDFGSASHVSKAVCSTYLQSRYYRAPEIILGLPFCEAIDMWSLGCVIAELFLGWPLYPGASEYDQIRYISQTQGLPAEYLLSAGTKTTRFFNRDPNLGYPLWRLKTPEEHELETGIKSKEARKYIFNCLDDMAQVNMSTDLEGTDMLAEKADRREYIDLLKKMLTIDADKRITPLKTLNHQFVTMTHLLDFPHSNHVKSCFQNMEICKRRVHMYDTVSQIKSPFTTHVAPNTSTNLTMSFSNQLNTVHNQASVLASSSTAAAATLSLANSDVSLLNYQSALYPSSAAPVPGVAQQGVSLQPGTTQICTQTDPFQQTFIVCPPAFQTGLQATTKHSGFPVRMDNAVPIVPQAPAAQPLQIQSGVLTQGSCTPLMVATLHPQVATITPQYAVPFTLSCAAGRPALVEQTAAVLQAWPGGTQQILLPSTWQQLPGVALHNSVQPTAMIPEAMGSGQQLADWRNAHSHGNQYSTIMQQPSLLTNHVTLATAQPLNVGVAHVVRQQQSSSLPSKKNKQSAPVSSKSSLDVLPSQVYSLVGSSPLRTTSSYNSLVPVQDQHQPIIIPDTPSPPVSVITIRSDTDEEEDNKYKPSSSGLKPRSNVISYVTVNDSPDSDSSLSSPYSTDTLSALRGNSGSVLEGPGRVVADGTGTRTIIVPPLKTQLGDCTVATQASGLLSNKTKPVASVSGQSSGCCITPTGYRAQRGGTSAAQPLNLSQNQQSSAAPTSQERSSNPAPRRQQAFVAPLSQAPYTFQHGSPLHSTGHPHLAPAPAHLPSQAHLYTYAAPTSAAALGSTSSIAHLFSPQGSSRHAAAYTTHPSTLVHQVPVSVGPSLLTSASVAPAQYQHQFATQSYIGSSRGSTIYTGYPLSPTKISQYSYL

[7] = molecular target: Tyrosine-protein kinase JAK2 (Homo sapiens) (UniProt O60674); assay: Inhibition of human recombinant JAK2 at 15 nM in presence of ATP by radiometric assay relative to control
[8] = molecular target: T1, Ephrin type-A receptor 3 (Homo sapiens) (UniProt P29320); assay: Inhibition of human recombinant EphA3 at 15 nM in presence of ATP by radiometric assay relative to control
T1 sequence (whole entry): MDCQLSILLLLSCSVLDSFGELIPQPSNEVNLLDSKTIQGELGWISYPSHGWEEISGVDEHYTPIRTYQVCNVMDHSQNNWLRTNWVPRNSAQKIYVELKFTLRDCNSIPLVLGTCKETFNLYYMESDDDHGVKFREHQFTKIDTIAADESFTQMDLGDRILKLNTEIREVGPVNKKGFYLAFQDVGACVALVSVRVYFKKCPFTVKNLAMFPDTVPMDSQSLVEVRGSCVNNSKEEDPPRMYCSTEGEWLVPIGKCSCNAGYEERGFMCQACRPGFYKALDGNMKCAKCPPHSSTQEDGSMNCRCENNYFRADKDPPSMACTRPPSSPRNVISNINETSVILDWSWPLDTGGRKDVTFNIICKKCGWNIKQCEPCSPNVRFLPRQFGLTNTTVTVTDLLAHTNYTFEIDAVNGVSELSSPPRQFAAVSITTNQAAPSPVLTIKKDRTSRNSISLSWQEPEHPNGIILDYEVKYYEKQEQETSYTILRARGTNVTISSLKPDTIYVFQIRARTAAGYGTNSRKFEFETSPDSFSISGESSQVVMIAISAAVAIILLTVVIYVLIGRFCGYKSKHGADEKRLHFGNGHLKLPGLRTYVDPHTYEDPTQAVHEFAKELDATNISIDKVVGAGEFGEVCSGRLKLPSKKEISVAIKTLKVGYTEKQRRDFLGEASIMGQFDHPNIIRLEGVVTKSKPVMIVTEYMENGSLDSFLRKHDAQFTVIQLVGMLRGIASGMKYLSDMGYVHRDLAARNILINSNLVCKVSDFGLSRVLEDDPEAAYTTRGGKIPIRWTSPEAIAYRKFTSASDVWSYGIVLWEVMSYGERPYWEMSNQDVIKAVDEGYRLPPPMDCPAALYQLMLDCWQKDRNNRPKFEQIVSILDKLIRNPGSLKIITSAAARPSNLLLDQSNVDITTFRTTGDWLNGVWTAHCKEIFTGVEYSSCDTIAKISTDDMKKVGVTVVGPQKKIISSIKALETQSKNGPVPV

[9] = molecular target: Tau-tubulin kinase 2 (Homo sapiens) (UniProt Q6IQ55); assay: Inhibition of human recombinant TTBK2 at 40 nM related to control ULK1
[10] = molecular target: Ribosomal protein S6 kinase alpha-1 (Homo sapiens) (UniProt Q15418); assay: Inhibition of human recombinant RSK1 at 40 nM related to control ULK1

Sequence of Serine-protein kinase ATM (Homo sapiens) (Q13315 whole entry): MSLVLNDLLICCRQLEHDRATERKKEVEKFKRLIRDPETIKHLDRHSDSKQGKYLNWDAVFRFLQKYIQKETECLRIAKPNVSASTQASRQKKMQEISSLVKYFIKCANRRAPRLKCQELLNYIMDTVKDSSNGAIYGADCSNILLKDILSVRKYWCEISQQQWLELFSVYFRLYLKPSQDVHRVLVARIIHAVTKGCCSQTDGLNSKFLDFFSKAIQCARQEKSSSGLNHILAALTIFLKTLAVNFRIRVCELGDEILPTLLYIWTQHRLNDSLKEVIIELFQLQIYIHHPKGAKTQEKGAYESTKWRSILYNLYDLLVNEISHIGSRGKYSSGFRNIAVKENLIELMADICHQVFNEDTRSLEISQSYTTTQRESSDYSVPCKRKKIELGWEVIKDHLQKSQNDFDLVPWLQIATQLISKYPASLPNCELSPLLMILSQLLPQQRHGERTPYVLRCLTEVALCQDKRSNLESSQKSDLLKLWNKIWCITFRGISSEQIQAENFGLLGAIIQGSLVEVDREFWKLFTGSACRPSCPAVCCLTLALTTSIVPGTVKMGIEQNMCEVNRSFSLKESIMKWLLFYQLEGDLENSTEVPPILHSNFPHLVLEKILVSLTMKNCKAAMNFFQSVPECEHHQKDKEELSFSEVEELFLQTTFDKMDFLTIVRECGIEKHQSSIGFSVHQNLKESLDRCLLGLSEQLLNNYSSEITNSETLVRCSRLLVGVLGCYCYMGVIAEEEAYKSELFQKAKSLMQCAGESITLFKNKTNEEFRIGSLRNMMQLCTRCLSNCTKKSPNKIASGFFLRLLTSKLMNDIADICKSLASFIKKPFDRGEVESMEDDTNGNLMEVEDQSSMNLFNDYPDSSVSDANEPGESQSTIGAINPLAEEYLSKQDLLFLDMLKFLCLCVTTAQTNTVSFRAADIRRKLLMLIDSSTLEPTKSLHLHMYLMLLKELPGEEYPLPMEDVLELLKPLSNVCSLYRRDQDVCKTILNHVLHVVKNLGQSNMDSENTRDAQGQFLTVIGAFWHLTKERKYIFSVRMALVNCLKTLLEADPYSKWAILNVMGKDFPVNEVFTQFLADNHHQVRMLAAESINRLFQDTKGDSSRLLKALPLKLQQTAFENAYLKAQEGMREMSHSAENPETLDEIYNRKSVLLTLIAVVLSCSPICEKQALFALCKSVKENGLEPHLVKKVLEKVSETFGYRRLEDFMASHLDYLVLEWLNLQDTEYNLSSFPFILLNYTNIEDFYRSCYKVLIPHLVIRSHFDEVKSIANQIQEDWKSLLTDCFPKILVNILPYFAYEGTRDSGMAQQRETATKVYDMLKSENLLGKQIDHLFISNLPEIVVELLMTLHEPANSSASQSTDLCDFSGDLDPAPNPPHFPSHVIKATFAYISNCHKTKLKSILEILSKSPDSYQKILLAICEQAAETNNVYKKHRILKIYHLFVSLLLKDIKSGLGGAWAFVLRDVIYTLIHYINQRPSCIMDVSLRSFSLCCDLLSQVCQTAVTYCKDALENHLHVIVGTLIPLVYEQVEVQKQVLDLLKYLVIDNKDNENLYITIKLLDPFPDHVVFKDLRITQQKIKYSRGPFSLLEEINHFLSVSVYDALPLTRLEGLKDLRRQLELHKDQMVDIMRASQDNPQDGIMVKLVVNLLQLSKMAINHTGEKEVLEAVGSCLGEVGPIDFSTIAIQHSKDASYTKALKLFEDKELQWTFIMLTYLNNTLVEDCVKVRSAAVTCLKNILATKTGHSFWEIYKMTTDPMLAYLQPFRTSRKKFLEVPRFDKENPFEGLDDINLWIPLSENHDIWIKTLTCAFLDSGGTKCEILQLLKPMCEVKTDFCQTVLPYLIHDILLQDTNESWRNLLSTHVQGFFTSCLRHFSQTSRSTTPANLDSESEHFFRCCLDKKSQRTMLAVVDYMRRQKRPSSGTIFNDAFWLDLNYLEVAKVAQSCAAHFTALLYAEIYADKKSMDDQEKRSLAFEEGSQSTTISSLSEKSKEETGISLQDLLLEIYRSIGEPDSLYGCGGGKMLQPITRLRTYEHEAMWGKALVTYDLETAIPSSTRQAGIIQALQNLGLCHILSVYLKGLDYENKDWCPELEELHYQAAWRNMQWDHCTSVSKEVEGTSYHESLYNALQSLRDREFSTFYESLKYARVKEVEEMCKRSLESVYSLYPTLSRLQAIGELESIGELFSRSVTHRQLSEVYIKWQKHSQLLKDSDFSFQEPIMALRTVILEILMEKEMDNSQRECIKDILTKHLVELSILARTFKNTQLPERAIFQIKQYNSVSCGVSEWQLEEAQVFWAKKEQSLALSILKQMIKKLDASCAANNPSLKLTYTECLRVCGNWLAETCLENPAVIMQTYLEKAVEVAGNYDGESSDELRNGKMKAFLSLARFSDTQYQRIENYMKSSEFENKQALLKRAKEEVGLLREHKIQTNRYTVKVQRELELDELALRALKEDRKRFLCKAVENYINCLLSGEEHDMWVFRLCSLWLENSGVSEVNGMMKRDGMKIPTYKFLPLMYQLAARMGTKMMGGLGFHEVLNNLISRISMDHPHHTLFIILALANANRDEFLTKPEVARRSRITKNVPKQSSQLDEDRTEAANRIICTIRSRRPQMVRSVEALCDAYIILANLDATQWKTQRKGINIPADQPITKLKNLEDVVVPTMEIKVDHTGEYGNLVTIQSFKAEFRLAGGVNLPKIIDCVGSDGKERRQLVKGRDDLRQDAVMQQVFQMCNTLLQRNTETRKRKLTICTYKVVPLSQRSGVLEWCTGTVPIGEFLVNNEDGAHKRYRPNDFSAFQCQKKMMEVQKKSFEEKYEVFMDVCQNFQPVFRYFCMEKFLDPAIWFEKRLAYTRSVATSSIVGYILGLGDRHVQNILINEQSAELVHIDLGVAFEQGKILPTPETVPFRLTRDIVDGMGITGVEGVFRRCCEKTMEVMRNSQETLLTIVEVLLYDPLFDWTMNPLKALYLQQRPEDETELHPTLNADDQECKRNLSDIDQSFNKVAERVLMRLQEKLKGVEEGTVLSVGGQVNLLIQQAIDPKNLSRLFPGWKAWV

## CNC(=O)c1ccccc1Oc1nc(Nc2cc(OC)c(OC)c(OC)c2)ncc1Br
[1]
  inhibition: 2%
[2]
  inhibition: 3%
[3]
  fold change (FC): 0.11

## CC(C)[C@H](NC(=O)c1cc(-c2cnn3cc(-c4ccc(OCCN5CCCCC5)cc4)cnc23)cs1)C(F)(F)F
[4]
  inhibition: 0%
[5]
  inhibition: 0%
[6]
  fold change (FC): 0
[7]
  inhibition: 6%
[8]
  inhibition: 3%

## O=C(N[C@@H](C1CC1)C(F)(F)F)c1cc(-c2cnn3cc(-c4ccc(F)cc4)cnc23)cs1
[9]
  fold change (FC): 0
[10]
  fold change (FC): 0.11
